Assay results from PMC10240386 (Cell chemical biology, 2023).

Legend:
[1] = tested on: DHA-resistant clones DR1, DR2, DR4 derived from Dd2; assay: Standard 72-h in vitro assay on DHA-resistant clones; format: cell-based, Plasmodium falciparum; settings: standard 72-h assay
[2] = tested on: Dd2β5^A49S; assay: Parasite growth inhibition assay, erythrocytic stage; format: cell-based, Plasmodium falciparum
[3] = tested on: Pf20Sβ5^A49S; assay: Blocking of MV151 labeling in parasite lysate; format: binding, Plasmodium falciparum; settings: 1 h preincubation of Dd2β5^A49S lysate
Summary of the method: (§1)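 Dd2 wild-type or mutant parasite pellets lysed on ice for 1 h in 50 mM Tris-HCl, 5 mM MgCl2, 1 mM DTT, pH 7.4, then centrifuged; protein quantified by BCA. 5–10 µg of lysate protein preincubated with test compound for 1 h at 37°C. MV151 added at 2 µM final for a further 1 h at 37°C, protected from light. Run on 12% Bis-Tris SDS-PAGE and scanned at Cy3/TAMRA (λex 532, λem 560 nm).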

[4] = molecular target: human c-20S β5c (Homo sapiens, UniProt P20618+P28074); assay: Proteasome IC50 determination, human c-20S β5c; format: biochemical
Summary of the method: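 Human c-20S (0.2 nM) assayed in 20 mM HEPES, 0.5 mM EDTA, 0.1 mg/mL BSA, pH 7.5, with 0.02% SDS and 25 µM suc-LLVY-AMC. Pf20S (1 nM) assayed in 50 mM Tris, 5 mM MgCl2, 1 mM DTT, pH 7.4, with 12 nM PA28α, 0.5 µM WLW-VS and 25 µM suc-LLVY-AMC. Test compound given as a 3-fold series, 100–0.0017 µM final. AMC read at 360/460 nm for 1–2 h; linear velocities fitted to a dose-response equation. Run in duplicate or triplicate.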

[5] = tested on: Pf20S β5 in lysate of Dd2^WT; assay: Blocking of MV151 labeling in parasite lysate; format: binding, Plasmodium falciparum; settings: 1 h preincubation of Dd2^WT lysate
Summary of the method: as §1

[6] = tested on: P. berghei G2025^R551T (K13^R551T); assay: Modified Peters' 4-day suppressive test for recrudescence, ART-resistant strain; format: in vivo, Swiss Webster mice; settings: ART 50 mg/kg, ATZ4 100 mg/kg i.p. day 0 to day 2
[7] = tested on: intracellular Pf20S β5 with the β5^A49S mutation; assay: Intraparasitic hybrid activation and proteasome inhibition assay; format: cell-based, Plasmodium falciparum; settings: ATZ4 700 nM, Dd2β5^A49S parasites, compared with WT
Summary of the method: (§2)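 Dd2 wild-type and mutant lines grown synchronized to 5–8% parasitemia. Early-trophozoite infected erythrocytes pulsed 6 h with test compound (700 or 800 nM) or DMSO, then washed four times in complete medium. Parasites released with saponin, washed in cold PBS and lysed in 20 mM Tris-HCl, 5 mM MgCl2, 1 mM DTT, pH 7.4. Equal lysate amounts labeled with 2 µM MV151 for 1 h at 37°C, separated by SDS-PAGE and scanned on the TAMRA channel.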

[8] = tested on: Pf20Sβ6^A117D; assay: Blocking of MV151 labeling in parasite lysate; format: binding, Plasmodium falciparum; settings: 1 h preincubation of Dd2β6^A117D lysate
Summary of the method: as §1

[9] = molecular target: human i-20S β5i (Homo sapiens, UniProt P20618+P28062); assay: Proteasome IC50 determination, human i-20S β5i; format: biochemical
Summary of the method: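 Human i-20S (0.4 nM) assayed in 20 mM HEPES, 0.5 mM EDTA, 0.1 mg/mL BSA, pH 7.5, with 0.02% SDS and 15 µM Ac-ANW-AMC. Pf20S (1 nM) assayed in 50 mM Tris, 5 mM MgCl2, 1 mM DTT, pH 7.4, with 12 nM PA28α, 0.5 µM WLW-VS and 25 µM suc-LLVY-AMC. Test compound given as a 3-fold series, 100–0.0017 µM final. AMC read at 360/460 nm for 1–2 h; velocities fitted to a dose-response equation. Run in duplicate or triplicate.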

[10] = tested on: Dd2β6^A117DK13^R539T; assay: Parasite growth inhibition, dual resistant strain; format: cell-based, Plasmodium falciparum
[11] = tested on: HepG2 cells; assay: HepG2 cell viability assay; format: cell-based; settings: Homo sapiens, HepG2, 72 h, read-out: HepG2
[12] = tested on: P. berghei ANKA lux; assay: In vivo efficacy in mice infected with P. berghei ANKA lux; design: species or system Swiss Webster mice
[13] = tested on: intracellular Pf20S β5 with the β6^A117D mutation; assay: Intraparasitic hybrid activation and proteasome inhibition assay; format: cell-based, Plasmodium falciparum; settings: ATZ4 700 nM, Dd2β6^A117D parasites, compared with WT
Summary of the method: as §2

[14] = molecular target: Pf20S β5 (Plasmodium falciparum, UniProt A0A5K1K7U1+Q8IJT1); assay: biochemical; format: biochemical
[15] = tested on: Pf Dd2^WT; assay: Parasite growth inhibition assay, erythrocytic stage; format: cell-based, Plasmodium falciparum
[16] = tested on: Dd2β6^A117D; assay: as above; format: cell-based, Plasmodium falciparum

In the case of `C[C@H]1[C@@H](CC(=O)NCCCC(=O)N[C@@H](CC(=O)NC(C)(C)C)C(=O)NCCNC(=O)c2cc(-c3ccccc3F)ccc2F)O[C@@H]2O[C@@]3(C)CC[C@H]4[C@H](C)CC[C@@H]1[C@@]24OO3` [ATZ4, (S)-N4-(tert-butyl)-N1-(2-(2′,4-difluoro-[1,1′-biphenyl]-3-carboxamido)ethyl)-2-(4-(2-((3R,5aS,6R,8aS,9R,10R,12R,12aR)-3,6,9-trimethyldecahydro-12H-3,12-epoxy[1,2]dioxepino[4,3-i]isochromen-10-yl)acetamido)butanamido)succinamide], the “susceptibility of DHA-resistant clones compared with WT Dd2” value [1] is reported as “equally susceptible”, the “fold improvement over PI01 against Dd2β5^A49S” value [2] is reported as > 100 fold and the “fold more resistant / reduced potency, Dd2β5^A49S versus parental Dd2” value ([2]; EC50 ratio) is reported as ≤ 3.6 fold. The EC50 ([2]; Plasmodium falciparum, 72 h, read-out: EC50 Dd2β5^A49S) was 5.9 ± 1.9 nM, the “blocking of MV151 labeling of β5” value [3] was “prevented PI01 and ATZ4 from inhibiting” and the IC50 [4] was 890 ± 140 nM. For the same compound, the “blocking of MV151 labeling of β5” value [5] was “dose dependently blocked labeling of β5”, the “mice with positive blood smear on day 6” value [6] was 0% and the “mice with positive blood smear on day 8” value [6] was 0%. The “mice with positive blood smear on day 10” value [6] was 60%, the “inhibition of Pf20S β5 labeling by MV151 after 6 h pulse and washing” value [7] was “similarly effective” and the “blocking of MV151 labeling of β5” value [8] was “prevented PI01 and ATZ4 from inhibiting”. The IC50 [9] was 200 ± 57 nM, the “potency across Dd2, Dd2β6^A117D, Dd2K13^R539T and Dd2β6^A117DK13^R539T” value [10] was “equipotent” and the EC50 [11] was 9400 nM. The “effect on parasite load” value ([12]; 10 mg/kg i.p. once daily day 3 to day 6, luminescence on day 7) was “no detectable effect”, the “decrease in parasite load” value ([12]; 25 mg/kg i.p. once daily day 3 to day 6, luminescence on day 7) was 1.2 log10 and the “decrease in parasite load” value ([12]; 50 mg/kg i.p. once daily day 3 to day 6, luminescence on day 7, to below the limit of detection) was > 3 log10. For the same compound, the “inhibition of Pf20S β5 labeling by MV151 after 6 h pulse and washing” value [13] was “similarly effective”, the IC50 [14] was 4.3 ± 0.9 nM and the “activity against Pf20S” value ([14]; Pf20S β5) was “potency comparable with that of PI01”. The “times more potent than ART1 against Dd2” value ([15]; EC50 ratio) was 10 times, the EC50 ([15]; Plasmodium falciparum, DD2, Erythrocyte, 72 h, read-out: EC50 Pf Dd2^WT) was 4.3 ± 1.3 nM and the “fold improvement over PI01 against Dd2β6^A117D” value [16] was ≥ 5 fold. The “fold more resistant / reduced potency, Dd2β6^A117D versus parental Dd2” value ([16]; EC50 ratio) was ≤ 2.9 fold and the EC50 ([16]; Plasmodium falciparum, 72 h, read-out: EC50 Dd2β6^A117D) was 6.7 ± 2.2 nM.
